These results are taken from ChEMBL document CHEMBL4118110, “The identification of inhibitory compounds of Rickettsia prowazekii methionine aminopeptidase for antibacterial applications” (Bioorg Med Chem Lett, 2018).

Each structure is given as a SMILES string.

One series can be described thus: Inhibition of Rickettsia prowazekii N-terminal His6-tagged methionine aminopeptidase 1 expressed in Escherichia coli DLB3 Rosetta cells using Met-AMC as substrate preincubated for 1 hr followed by 30 mins incubation after substrate addition measured after 90 mins in presence of MnCl2 by fluorescence assay. The procedure, abridged: (§1)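 Recombinant R. prowazekii MetAP with Mn(II) as the metal cofactor. Met-AMC substrate; release of free AMC is followed by fluorescence (excitation 360 nm, emission 460 nm). Activity is the slope of fluorescence versus time, compared with an uninhibited control.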
By IC50 is commonly meant the concentration at which inhibition is half-maximal. As to `Cc1ccc(C(=O)CSc2nnc(C)[nH]2)c(C)c1`, the IC50 is 0.4 µM.

For the molecule `Nc1nnc(SCCC(=O)OC2CCCCC2)[nH]1`, the IC50 worked out at 9.4 µM.

Turning to `COc1ccc2c(C)c(C(=O)O)[nH]c2c1`, the IC50 is 3.7 µM.

On to `Nc1nnc(SCc2cccc3ccccc23)[nH]1`, for which the IC50 amounted to 5 µM.

For the molecule `CC(=O)Nc1ccc(C(=O)CSc2nnc(N)[nH]2)cc1`, the IC50 is 10 µM.

Consider `Cc1csc(-c2ccccn2)n1`, for which the IC50 was 1.1 µM.

`CNS(=O)(=O)c1ccc(C(=O)O)o1`: the IC50 turned out to be 0.27 µM.

On to `O=C(O)c1cc2ccc(F)cc2oc1=O`, for which the IC50 came to 8.3 µM.

Take `Cc1n[nH]c(SCC(=O)c2cccc([N+](=O)[O-])c2)n1`: the IC50 was 1.2 µM.

Regarding `CCCCn1cnc2sc(C(=O)O)c(C)c2c1=O`, the IC50 is 3.1 µM.

For `O=C(O)c1cc(-c2ccccc2)on1`, the IC50 was found to be 1.4 µM.

The next series is described as follows: Solubility of the compound. In kind it is physicochemical.
Turning to `NCc1nnnn1-c1cccc(Br)c1`, the solubility result is recorded as “Insoluble”.

For the molecule `C=CCNC(=O)c1cc(-c2ccccn2)nc2ccccc12`, the solubility result is “Insoluble”.

With `O=C(O)c1cc(-c2ccc(Cl)cc2)n[nH]1`, the solubility entry is “Insoluble”.

Turning to `CCCNC(=O)c1cc(-c2ccccn2)nc2ccccc12`, the solubility entry is “Insoluble”.

A further series is described as follows: Inhibition of Rickettsia prowazekii N-terminal His6-tagged methionine aminopeptidase 1 expressed in Escherichia coli DLB3 Rosetta cells at 10 uM using Met-AMC as substrate preincubated for 1 hr followed by 30 mins incubation after substrate addition measured after 90 mins in presence of MnCl2 by fluorescence assay relative to control. The procedure, abridged: as §1
A word on the inhibition: it is the share of the control response that was lost under treatment. On to `Cc1ccc(C(=O)CSc2nnc(C)[nH]2)c(C)c1`, for which the inhibition was in the range of 54 to 68%.

Consider `COc1ccc2c(C)c(C(=O)O)[nH]c2c1`, for which the inhibition is 28 to 80%.

Consider `Nc1nnc(SCc2cccc3ccccc23)[nH]1`, for which the inhibition is 74 to 83%.

In the case of `CC(=O)Nc1ccc(C(=O)CSc2nnc(N)[nH]2)cc1`, the inhibition was 89%.

With `Cc1csc(-c2ccccn2)n1`, the inhibition lay within 85 to 89%.

As for `CNS(=O)(=O)c1ccc(C(=O)O)o1`, the inhibition lay within 43 to 91%.

Consider `O=C(O)c1cc2ccc(F)cc2oc1=O`, for which the inhibition was 23 to 78%.

With `NC(=O)CSc1nnc(-c2ccccc2)[nH]1`, the inhibition was in the range of 22 to 45%.

Take `O=C(O)c1cc(-c2ccccn2)nc2ccc(F)cc12`: the inhibition was 29 to 61%.

For the molecule `CC(N)c1ncc(-c2ccc(F)cc2)o1` (stereo not given), the inhibition was in the range of 46 to 50%.

For the molecule `Cc1ccc(N2C(=O)CC(Sc3nc[nH]n3)C2=O)cc1` (stereo not given), the inhibition lay in the range of 40 to 56%.

With `CN(C)c1cccc(-c2ccc(C(=O)NN)cc2)c1`, the inhibition lay in the range of 29 to 56%.

Turning to `Cc1c(C(=O)O)sc2nc[nH]c(=O)c12`, the inhibition lay in the range of 44 to 51%.

`Cc1cccc2nc(C(=O)O)cn12`: the inhibition lay in the range of 38 to 58%.

For the molecule `c1ccc(-c2n[nH]c(-c3ccccn3)n2)cc1`, the inhibition is 6 to 23%.

`Oc1ccccc1-c1nncn1-c1ccccc1`: the inhibition was in the range of 14 to 46%.

As for `CCCCn1cnc2sc(C(=O)O)c(C)c2c1=O`, the inhibition was 46 to 54%.

On to `O=c1[nH]c2cccc3c2n(c1=O)CCO3`, for which the inhibition fell in the range of 24 to 32%.

For the molecule `O=C1CCCN1c1ccc(S(=O)(=O)Nc2cccc3cccnc23)cc1`, the inhibition was in the range of 5 to 22%.

Turning to `Nc1nnc(SCc2cccc(Cl)c2)[nH]1`, the inhibition lay in the range of 1 to 23%.

As to `O=c1[nH]c2cc(Cl)ccc2n(Cc2ccccc2)c1=O`, the inhibition fell in the range of 1 to 62%.

Turning to `Nc1ccncc1-c1ccc(C(=O)O)s1`, the inhibition lay in the range of 12 to 58%.

As for `CC(C)Oc1ccc(CCSc2nnc(N)[nH]2)cc1`, the inhibition was in the range of 47 to 53%.

As to `O=C(O)c1cn(-c2ccccc2)nn1`, the inhibition lay within 1 to 47%.

As to `Cc1c(C(=O)O)sc2ncn(CC(=O)O)c(=O)c12`, the inhibition lay within 2 to 44%.

For the molecule `CC(C)c1ccc(C(=O)CSc2nc[nH]n2)cc1`, the inhibition lay in the range of 1 to 32%.

As for `COc1ccc(OCCSc2n[nH]c(N)n2)cc1`, the inhibition is 27 to 32%.

As to `Sc1nnc(-c2ccc(Br)cc2)[nH]1`, the inhibition lay in the range of 33 to 61%.

On to `CCc1n[nH]c(SCc2ccc([N+](=O)[O-])cc2)n1`, for which the inhibition is 1 to 27%.

As for `Nc1[nH]n(-c2ccccc2)c(=O)c1C1=NCCCCC1`, the inhibition was in the range of 2 to 35%.

On to `CCc1nnc(SCC(=O)c2ccc(C)cc2C)[nH]1`, for which the inhibition lay within 14 to 45%.

As for `O=c1cc(CN2CCCCCC2)occ1O`, the inhibition lay in the range of 32 to 44%.

For `COCCCn1cnc2sc(C(=O)O)c(C)c2c1=O`, the inhibition is 7 to 22%.

Turning to `Cc1ccc(NC(=O)CSc2nnc[nH]2)c(C)c1`, the inhibition was in the range of 25 to 66%.

For `Nc1nnc(SCc2ccc(F)cc2)[nH]1`, the inhibition was in the range of 1 to 18%.

With `N#CC1=C(c2ccccc2)CSC(c2ccccn2)=NC1=N`, the inhibition lay within 2 to 20%.

On to `Oc1ccc(-c2ccc(F)cc2)nn1`, for which the inhibition lay in the range of 44 to 66%.

In the case of `Nc1ccccc1-c1nnc2n1CCCCC2`, the inhibition fell in the range of 5 to 46%.

`CCc1nnc(SCC(=O)c2ccc(C(C)C)cc2)[nH]1`: the inhibition was 9 to 44%.

In the case of `Cc1c(C(=O)O)sc2ncn(C3CCCC3)c(=O)c12`, the inhibition lay within 20 to 26%.

As for `Cc1ccccc1-c1nnc(C(C)N)o1` (stereo not given), the inhibition lay within 2 to 39%.

`Cc1c(C(=O)O)sc2ncn(CC3CCCO3)c(=O)c12` (stereo not given): the inhibition lay in the range of 10 to 24%.

As to `O=C(O)c1cc(-c2ccccc2)on1`, the inhibition lay within 80 to 82%.

For the molecule `Cc1cc(C)nc(SCc2ccc(C(=O)O)o2)n1`, the inhibition was in the range of 9 to 11%.

In the case of `Nc1nnc(SCC(=O)OC2CCCC2)[nH]1`, the inhibition was 53 to 59%.

With `N#Cc1ccccc1CSc1nnc(N)[nH]1`, the inhibition was 27 to 28%.

Take `CCN1CCN(Cc2ccc(O)c3ncccc23)CC1`: the inhibition lay in the range of 20 to 39%.

Consider `Cc1[nH]nc(C(=O)O)c1-c1ccccc1`, for which the inhibition lay within 2 to 37%.

Consider `COc1ccc(C(=O)CSc2nnc[nH]2)cc1C`, for which the inhibition is 1 to 48%.

Consider `O=Cc1ccc(OCc2ccc(C(=O)O)o2)cc1`, for which the inhibition is 40 to 59%.
